High-throughput results from PubChem.
Rows were chosen to be rich in hits. Some 2.4% of all compounds tested hit in one or more screens of this group.
NTR1 agonist – agonists of human NTR1, primary screen, imaging, U2OS cells, beta-arrestin-GFP, high content; NTR1-U2OS beta-arrestin-GFP spot imaging, agonist mode; activation, % at 20 µM; actives 0.17% (n = 330,000); Neurotensin receptor type 1 (Homo sapiens), P30989;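 active means activation at or above 40% of the spot to cytoplasm intensity ratio, with at least 20 cells analyzed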;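 further: 0% = DMSO without peptide and 100% = 100 nM NTR1 peptide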
aDG glyco act – activators of alpha-DG glycosylation, primary screen, uHTS, Pro5-aDG cells, AlphaScreen | actives 0.22% (n = 360,000) | alpha-DG glycosylation AlphaScreen (IIH6); 0% Pro5, 100% B10-LARGE cell signal | activation, % at 10 µM | AID 624168, 2012;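 active means activation of at least 8% versus controls, or a plate z-score of at least 8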;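 further: Pro5 are CHO cells carrying HIG-tagged alpha-DG that lacks glycosylation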
H9c2 TAG inh – inhibitors of triacylglycerol accumulation, primary screen, cell-based, uHTS, fluorescence, H9c2. H9c2 cells, Nile Red lipid (TAG) fluorescence; cells loaded with 200 µM oleic acid. inhibition, % at 12.5 µM. actives 0.66% (n = 230,000). AID 651582, 2012;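 active means pattern-corrected inhibition of lipid staining of at least 50% with the nuclear-stain viability signal not falling by more than 50%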;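 further: 0% = DMSO wells and 100% = triacsin C control wells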
TbMetRS inhib – T. brucei MetRS inhibitors, primary screen, biochemical, luminescence; actives 0.4% (n = 360,000); methionyl-tRNA synthetase (Trypanosoma brucei brucei); inhibition, % at 11.9 µM; purified T. brucei MetRS, ATP depletion, Kinase-Glo luminescence; AID 624268, 2012;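 active means inhibition above a per-plate cutoff of the control wells' mean inhibition plus 3 SD, cut at about 5.5% in these data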;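 further: 0% = DMSO wells median and 100% = median of wells with control inhibitor compound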
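Dosing: 11.9 µM single point; system: parasite MetRS enzyme; technique: luminescence of leftover ATP; times: 15 min enzyme-compound preincubation, 2 h reaction, 10 min detection, 25 °C; replicates: each compound tested once; read-out basis: percent inhibition relative to median high and low control wells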
MC4R antagonist – MC4R antagonists of cAMP signaling, primary screen, cell-based, TR-FRET, antagonist arm of biased-ligand search | MC4R-expressing cells, MTII-stimulated cAMP, LANCE TR-FRET | inhibition, % at 6.5 µM | actives 0.48% (n = 360,000);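 active means inhibition above its plate's cutoff, the mean of tested wells on that plate plus 3 SD, cut at about 29% in these data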;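 further: 0% = Melanotan II alone and 100% = Melanotan II plus saturating MCL0020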
Target sequence (P32245 whole entry, looked up): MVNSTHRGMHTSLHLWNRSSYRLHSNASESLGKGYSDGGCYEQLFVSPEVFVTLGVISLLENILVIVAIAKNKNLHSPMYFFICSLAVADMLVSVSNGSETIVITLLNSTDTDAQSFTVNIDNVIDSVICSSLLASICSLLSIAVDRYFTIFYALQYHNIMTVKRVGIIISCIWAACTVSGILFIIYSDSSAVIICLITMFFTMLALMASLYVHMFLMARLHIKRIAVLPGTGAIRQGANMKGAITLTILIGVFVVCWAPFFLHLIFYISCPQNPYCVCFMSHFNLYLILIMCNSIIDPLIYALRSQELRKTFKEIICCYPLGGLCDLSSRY
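material = U2OS cells stably expressing human melanocortin 4 receptor (MC4R) | also added = Melanotan II challenge | dosing = single nominal compound dose of 6.5 µM | detection = TR-FRET with Eu-cAMP and labeled anti-cAMP, 671 nm | replication = singlicate | timing = compound 30 min, challenge 1 h, detection 1 h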
MC4R ag barr – MC4R agonists recruiting beta-arrestin, primary screen, cell-based, luminescence, agonist arm of biased-ligand search; Melanocortin receptor 4 (Homo sapiens), P32245; U2OS MC4R beta-arrestin complementation; percent of melanotan II response, DMSO zero; activation, % at 8.9 µM; actives 0.98% (n = 360,000); AID 540308, 2011;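 active means activation above a per-plate cutoff, the mean activation of sample wells on that plate plus 3 SD, cut at about 8% in these data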
U2OS cAMP counter – nonselective cAMP signaling inhibitors, parental cells, counter-screen for MC4R biased antagonist project, cell-based, TR-FRET, U2OS, forskolin, triplicate. inhibition, % at 6.5 µM. LANCE TR-FRET. actives 26% (n = 1,600). AID 602193, 2012. shares compounds with MC4R antagonist;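 active means mean inhibition over triplicates above the low-control well mean plus 3 SD, set per campaign, cut at about 13% in these data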;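 further: signal is single emission at 671 nm which falls as cellular cAMP rises; 0% = forskolin-stimulated wells and 100% = buffer without forskolin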
MC4R antag conf – MC4R cAMP antagonists, retest, confirmation, cell-based, TR-FRET; MC4R-expressing cells, MTII-stimulated cAMP; actives 27% (n = 1,600); shares compounds with MC4R antagonist; inhibition, % at 6.5 µM; in the data active means inhibition above about 29%;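 further: 0% = agonist stimulated wells alone and 100% = agonist stimulated wells plus saturating reference antagonist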
* marks the source's active call; other numbers are inactive results; . = no result given; + = active, no number.

SMILES	NTR1 agonist	aDG glyco act	H9c2 TAG inh	TbMetRS inhib	MC4R antagonist	MC4R ag barr	U2OS cAMP counter	MC4R antag conf
COc1ccc(/C=N/Nc2nc(Nc3ccccc3)nc(N3CCCC3)n2)cc1[N+](=O)[O-]	2	-1	6	0	32*	3	2	1
Cc1ccc(NC(=O)C(=O)NCC2CCCO2)cc1C (centres undefined)	1	0	-9	0	36*	2	1	-6
O=C(C(=S)N1CCOCC1)c1c[nH]c2ccccc12	0	0	4	-1	30*	3	3	2
CC(C)(C)NC(=O)NC(=O)Cn1cc(C(F)(F)F)ccc1=O	1	0	12	0	7	-1	.	.
COC(=O)c1sc(-c2cccs2)cc1NC(=O)/C=C/C(=O)O	1	0	3	0	32*	-2	8	5
O=C(/C=C/c1cccs1)c1ccc(NC(=O)c2cccc(Br)c2)cc1	5	0	34	-1	8	3	.	.
COc1cc(OC)c(NC2=CC(=O)C(=O)c3ccccc32)cc1Cl	1	1	.	-1	-27	-1	.	.
COC(=O)COc1ccc2cc(-c3ccccc3)c(=O)oc2c1	2	-1	.	0	40*	-1	24*	56*
Cc1cccc(C(=O)NCC(=O)OCC(=O)c2ccc(Br)s2)c1	1	1	-11	0	44*	1	33*	70*
CCOc1nc(NCCc2ccc(OC)c(OC)c2)nc(N2CCN(c3ccc(OC)cc3)CC2)n1	15	0	.	0	13	0	.	.
CCOC(=O)Cn1cc(Cn2c3ccccc3c(=O)n2C(C)C)nn1	.	0	.	0	.	.	.	.
O=C(NCCN1CCC(n2c(=O)[nH]c3ccccc32)CC1)c1ccc(F)cc1F	.	5	.	-1	.	.	.	.
COCCN1C(=O)COc2ccccc2C1C(=O)Nc1ccc2c(c1)OCCO2 (centres undefined)	.	0	.	0	.	.	.	.
CCOC(=O)Cn1nnnc1CN(Cc1cccs1)Cc1cc2cc(C)ccc2[nH]c1=O	0	0	.	4	31*	2	9	10
COc1ccc(/C=C2\C(=O)ON=C2c2ccccc2)cc1OC	0	0	.	0	31*	-1	2	-4
COc1ccc(CN(C)S(=O)(=O)c2nnc(NC(=O)c3ccc(C)cc3)s2)cc1OC	1	0	.	0	30*	-1	4	23
CCOc1ccc(C(CN2CCOCC2)C(C)=O)cc1OC (centres undefined)	.	0	.	-1	.	.	.	.
COc1cc(C(O)c2nc(-c3cccc(NC(C)=O)c3)cs2)ccc1F (centres undefined)	.	0	0	0	10	1	.	.
Cc1ccc2ccccc2c1C(O)c1ncc(-c2ccccc2)[nH]1 (centres undefined)	.	0	-11	0	2	-2	.	.
CC(C)c1c(C(=O)Nc2ccccc2)c(-c2ccccc2)c(-c2ccc(F)cc2)n1CC[C@@H](O)C[C@@H](O)CC(=O)O	.	0	-15	-1	14	-1	.	.
O=C(NCC(=O)N1CCN(S(=O)(=O)/C=C/c2ccccc2)CC1)c1ccc(Cl)cc1	2	0	17	0	31*	4	1	-7
CC1CCCC(NC(=O)COC(=O)COc2ccc(Br)cc2)C1C (centres undefined)	1	1	17	0	13	5	.	.
Cc1cc2nccc(-c3ccc(Cl)c([N+](=O)[O-])c3)n2n1	13	0	8	-1	41*	1	-11	29*
O=C(O)c1cc(-c2ccc(Br)s2)nc2ccccc12	-1	0	.	0	+	0	185*	+
Cc1cc(C)c(S(=O)(=O)NCCc2ccncc2)c(C)c1	-1	0	.	0	21	0	.	.
SMILES	NTR1 agonist	aDG glyco act	H9c2 TAG inh	TbMetRS inhib	MC4R antagonist	MC4R ag barr	U2OS cAMP counter	MC4R antag conf
Brc1cc(-c2ccccc2)nc(-c2ccccc2)n1	3	0	7	0	36*	-2	18*	36*
O=C1c2cccc([N+](=O)[O-])c2C(=O)N1c1ccccc1	-1	0	.	0	30*	-4	9	21
CN(C)c1nc(N(C)C)nc(N(C#N)CN2C(=O)c3ccccc3S2(=O)=O)n1	4	0	-11	0	9	-2	.	.
COc1ccc(CCCNC(=O)C2(C)Cc3c(-c4ccc(NC(C)=O)cc4)ccnc3O2)cc1 (centres undefined)	.	0	18	0	34*	2	3	3
N#C/C(=C/c1ccc(OCc2ccc(C(=O)O)cc2)c(Br)c1)c1cccc(F)c1	3	0	3	0	34*	-2	-3	-14
O=C1NC[C@H](CCCCN2C[C@H](Cc3ccc(O)cc3)N(CCc3ccc(O)cc3)C(=O)C2=O)N(CC2CCCCC2)C1=O	.	0	.	0	.	.	.	.
Nc1ncnc2c1ncn2[C@@H]1O[C@H](CO)C[C@H]1O	1	0	68	-2	10	-1	.	.
Cc1cccc(C)c1NC(=O)C(c1ccccc1)n1c(-c2ccccc2)nc2ccccc21 (centres undefined)	.	0	.	0	.	.	.	.
COc1ccc(CN2C(=O)C(CC(=O)NC3CC3)CC(C(=O)N3CCOCC3)=C2C)cc1 (centres undefined)	.	0	.	0	.	.	.	.
Cc1cc(C)c(/C=N/n2c(C)cc(C)c(C#N)c2=O)c(C)c1	2	0	13	0	29*	0	-1	-8
C[C@H]1COc2cccc(N3CCC[C@@H]3CO)c2S(=O)(=O)N1	.	0	.	0	.	.	.	.
CC(C)Nc1nc(Cl)nc(N(C#N)CN2C(=O)c3ccccc3S2(=O)=O)n1	9	0	-4	1	46*	-2	14*	37*
